Assay results reported in ChEMBL document CHEMBL3124838, “Discovery of 6-aryl-azabenzimidazoles that inhibit the TBK1/IKK-ε kinases” (Bioorg Med Chem Lett, 2014).

Tests used:
[1] = biological target: Myosin light chain kinase, smooth muscle (Homo sapiens) (UniProt Q15746); experiment: Inhibition of human MLCK assessed as residual activity at 1 uM relative to control
[2] = biological target: 5'-AMP-activated protein kinase catalytic subunit alpha-2 (Homo sapiens) (UniProt P54646); experiment: Inhibition of human AMPKalpha2 assessed as residual activity at 1 uM relative to control
[3] = biological target: Cyclin-dependent kinase 1/cyclin B1 (Homo sapiens) (UniProt P06493+P14635); experiment: Inhibition of human CDK1/cyclin B assessed as residual activity at 1 uM relative to control; assay type: protein-complex assay
[4] = biological target: T1, Serine/threonine-protein kinase STK11 (Homo sapiens) (UniProt Q15831); experiment: Inhibition of human LKB1 assessed as residual activity at 1 uM relative to control
T1 sequence (whole entry): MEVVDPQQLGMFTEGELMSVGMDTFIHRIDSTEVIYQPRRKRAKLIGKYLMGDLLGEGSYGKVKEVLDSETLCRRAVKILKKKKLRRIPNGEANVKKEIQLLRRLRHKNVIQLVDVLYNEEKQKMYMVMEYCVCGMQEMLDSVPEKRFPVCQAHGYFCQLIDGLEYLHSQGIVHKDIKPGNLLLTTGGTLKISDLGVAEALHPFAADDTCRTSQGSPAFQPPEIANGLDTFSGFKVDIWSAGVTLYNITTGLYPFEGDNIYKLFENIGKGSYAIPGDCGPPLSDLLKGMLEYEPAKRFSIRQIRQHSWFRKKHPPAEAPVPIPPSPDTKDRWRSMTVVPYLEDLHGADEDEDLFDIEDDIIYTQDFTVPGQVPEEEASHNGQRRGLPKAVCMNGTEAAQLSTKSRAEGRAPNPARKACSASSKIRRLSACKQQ

Aurora kinase B = Aurora kinase B (Homo sapiens, UniProt Q96GD4); experiment: Inhibition of aurora B (unknown origin)
Sequence of Aurora kinase B (Q96GD4 whole entry): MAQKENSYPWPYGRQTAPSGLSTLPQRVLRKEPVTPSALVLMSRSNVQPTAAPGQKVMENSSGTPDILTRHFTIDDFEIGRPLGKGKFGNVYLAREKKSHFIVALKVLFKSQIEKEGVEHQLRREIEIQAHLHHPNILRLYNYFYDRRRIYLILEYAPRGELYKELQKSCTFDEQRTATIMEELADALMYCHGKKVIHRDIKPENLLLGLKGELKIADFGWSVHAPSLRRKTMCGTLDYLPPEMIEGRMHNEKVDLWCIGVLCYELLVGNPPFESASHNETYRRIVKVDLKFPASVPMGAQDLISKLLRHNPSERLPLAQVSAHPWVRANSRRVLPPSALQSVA

[5] = biological target: Tyrosine-protein kinase ABL1 (Homo sapiens) (UniProt P00519); experiment: Inhibition of human ABL assessed as residual activity at 1 uM relative to control
Sequence of Tyrosine-protein kinase ABL1 (Homo sapiens) (P00519 whole entry, canonical isoform): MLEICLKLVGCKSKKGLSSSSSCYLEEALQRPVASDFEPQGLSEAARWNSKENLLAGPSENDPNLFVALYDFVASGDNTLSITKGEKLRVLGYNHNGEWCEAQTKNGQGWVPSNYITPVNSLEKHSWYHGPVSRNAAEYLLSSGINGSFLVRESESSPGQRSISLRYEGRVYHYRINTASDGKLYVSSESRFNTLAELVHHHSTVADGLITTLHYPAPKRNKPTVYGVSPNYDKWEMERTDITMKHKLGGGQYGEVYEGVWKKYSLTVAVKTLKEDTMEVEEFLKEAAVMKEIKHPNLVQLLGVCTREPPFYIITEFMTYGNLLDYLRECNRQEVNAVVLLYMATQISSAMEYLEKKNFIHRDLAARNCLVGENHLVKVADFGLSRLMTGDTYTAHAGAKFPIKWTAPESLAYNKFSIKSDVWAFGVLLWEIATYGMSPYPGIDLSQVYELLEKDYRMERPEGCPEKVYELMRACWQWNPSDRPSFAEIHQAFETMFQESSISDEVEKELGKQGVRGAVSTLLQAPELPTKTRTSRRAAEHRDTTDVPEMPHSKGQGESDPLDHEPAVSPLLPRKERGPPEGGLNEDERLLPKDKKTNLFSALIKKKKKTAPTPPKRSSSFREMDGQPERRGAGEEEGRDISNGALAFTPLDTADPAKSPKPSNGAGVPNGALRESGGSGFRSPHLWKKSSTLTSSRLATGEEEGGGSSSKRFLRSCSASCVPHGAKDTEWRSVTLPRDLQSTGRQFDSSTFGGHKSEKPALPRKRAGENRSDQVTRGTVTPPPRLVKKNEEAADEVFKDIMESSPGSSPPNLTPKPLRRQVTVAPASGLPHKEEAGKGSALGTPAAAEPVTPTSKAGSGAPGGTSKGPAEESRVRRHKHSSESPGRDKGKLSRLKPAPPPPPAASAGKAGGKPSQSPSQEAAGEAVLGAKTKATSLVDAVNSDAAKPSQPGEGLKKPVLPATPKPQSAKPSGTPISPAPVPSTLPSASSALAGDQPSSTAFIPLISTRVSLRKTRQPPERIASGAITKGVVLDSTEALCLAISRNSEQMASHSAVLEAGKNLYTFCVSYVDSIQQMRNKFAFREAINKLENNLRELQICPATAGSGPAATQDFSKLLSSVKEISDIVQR

[6] = biological target: Phosphatidylinositol 4,5-bisphosphate 3-kinase catalytic subunit gamma isoform (Homo sapiens) (UniProt P48736); experiment: Inhibition of human PI3K p120gamma assessed as residual activity at 1 uM relative to control
Sequence of Phosphatidylinositol 4,5-bisphosphate 3-kinase catalytic subunit gamma isoform (Homo sapiens) (P48736 whole entry, looked up, canonical isoform): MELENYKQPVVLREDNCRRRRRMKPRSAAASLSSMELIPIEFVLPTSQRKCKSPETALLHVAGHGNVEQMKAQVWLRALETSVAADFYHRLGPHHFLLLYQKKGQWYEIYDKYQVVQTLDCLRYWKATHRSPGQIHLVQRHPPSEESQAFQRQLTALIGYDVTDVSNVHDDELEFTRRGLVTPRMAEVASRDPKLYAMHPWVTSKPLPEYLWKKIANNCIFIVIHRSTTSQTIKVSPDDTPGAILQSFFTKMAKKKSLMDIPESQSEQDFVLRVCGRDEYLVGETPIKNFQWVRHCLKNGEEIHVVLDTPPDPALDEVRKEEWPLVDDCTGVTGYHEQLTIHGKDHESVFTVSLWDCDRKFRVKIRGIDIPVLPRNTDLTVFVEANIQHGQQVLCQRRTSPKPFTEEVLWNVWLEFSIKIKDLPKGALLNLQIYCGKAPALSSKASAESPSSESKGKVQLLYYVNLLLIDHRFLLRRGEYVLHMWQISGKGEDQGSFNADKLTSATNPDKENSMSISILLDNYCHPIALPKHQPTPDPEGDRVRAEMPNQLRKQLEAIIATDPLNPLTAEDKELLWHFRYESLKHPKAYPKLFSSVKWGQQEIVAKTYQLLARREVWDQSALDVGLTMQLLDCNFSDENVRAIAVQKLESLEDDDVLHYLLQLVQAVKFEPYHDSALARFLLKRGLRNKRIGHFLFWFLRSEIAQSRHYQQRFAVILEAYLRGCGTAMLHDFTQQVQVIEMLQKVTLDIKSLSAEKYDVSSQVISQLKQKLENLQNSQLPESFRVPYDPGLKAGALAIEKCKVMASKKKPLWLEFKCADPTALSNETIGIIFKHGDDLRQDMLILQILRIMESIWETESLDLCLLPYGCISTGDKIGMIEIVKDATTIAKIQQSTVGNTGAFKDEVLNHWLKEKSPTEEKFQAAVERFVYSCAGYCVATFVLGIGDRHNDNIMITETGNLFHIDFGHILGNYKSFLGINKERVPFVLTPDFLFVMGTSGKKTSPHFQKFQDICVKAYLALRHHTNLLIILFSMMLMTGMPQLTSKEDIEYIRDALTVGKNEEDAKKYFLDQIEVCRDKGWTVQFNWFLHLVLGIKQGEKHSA

[7] = biological target: T2, Serine/threonine-protein kinase 17A (Homo sapiens) (UniProt Q9UEE5); experiment: Inhibition of human DRAK1 assessed as residual activity at 1 uM relative to control
T2 sequence (whole entry): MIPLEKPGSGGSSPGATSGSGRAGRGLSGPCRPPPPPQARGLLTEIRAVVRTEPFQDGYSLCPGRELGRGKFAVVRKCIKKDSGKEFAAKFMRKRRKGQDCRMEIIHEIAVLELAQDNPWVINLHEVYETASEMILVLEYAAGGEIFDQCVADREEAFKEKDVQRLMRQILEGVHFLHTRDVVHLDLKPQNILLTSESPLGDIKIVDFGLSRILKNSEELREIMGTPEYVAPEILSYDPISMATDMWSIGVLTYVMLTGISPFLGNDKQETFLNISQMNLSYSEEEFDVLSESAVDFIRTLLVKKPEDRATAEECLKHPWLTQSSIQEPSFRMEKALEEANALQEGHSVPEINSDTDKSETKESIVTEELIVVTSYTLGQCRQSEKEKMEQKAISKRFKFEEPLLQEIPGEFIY

[8] = biological target: Vascular endothelial growth factor receptor 2 (Homo sapiens) (UniProt P35968); experiment: Inhibition of human KDR assessed as residual activity at 1 uM relative to control
[9] = biological target: T3, TGF-beta receptor type-1 (Homo sapiens) (UniProt P36897); experiment: Inhibition of human TGFBR1 assessed as residual activity at 1 uM relative to control
T3 sequence (whole entry): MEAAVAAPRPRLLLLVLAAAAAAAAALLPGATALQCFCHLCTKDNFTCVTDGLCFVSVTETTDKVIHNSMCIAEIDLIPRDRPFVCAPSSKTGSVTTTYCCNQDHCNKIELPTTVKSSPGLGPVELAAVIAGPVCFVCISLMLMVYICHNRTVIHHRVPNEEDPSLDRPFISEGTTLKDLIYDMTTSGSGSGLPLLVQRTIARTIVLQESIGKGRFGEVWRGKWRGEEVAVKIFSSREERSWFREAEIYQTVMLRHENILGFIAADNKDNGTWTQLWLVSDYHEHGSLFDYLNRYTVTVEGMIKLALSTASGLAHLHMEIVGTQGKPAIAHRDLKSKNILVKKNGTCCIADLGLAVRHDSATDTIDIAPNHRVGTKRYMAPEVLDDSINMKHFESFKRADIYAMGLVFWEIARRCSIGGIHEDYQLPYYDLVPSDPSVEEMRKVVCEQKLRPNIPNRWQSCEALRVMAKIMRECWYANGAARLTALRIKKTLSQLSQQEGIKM

[10] = biological target: T4, Inhibitor of nuclear factor kappa-B kinase subunit epsilon (Homo sapiens, UniProt Q14164); experiment: Inhibition of IKK-epsilon (unknown origin) using 5FAM-AKELDQGSLCTpSFVGTLQ-NH2 as substrate by microfluidic mobility shift assay
T4 sequence (Q14164 whole entry): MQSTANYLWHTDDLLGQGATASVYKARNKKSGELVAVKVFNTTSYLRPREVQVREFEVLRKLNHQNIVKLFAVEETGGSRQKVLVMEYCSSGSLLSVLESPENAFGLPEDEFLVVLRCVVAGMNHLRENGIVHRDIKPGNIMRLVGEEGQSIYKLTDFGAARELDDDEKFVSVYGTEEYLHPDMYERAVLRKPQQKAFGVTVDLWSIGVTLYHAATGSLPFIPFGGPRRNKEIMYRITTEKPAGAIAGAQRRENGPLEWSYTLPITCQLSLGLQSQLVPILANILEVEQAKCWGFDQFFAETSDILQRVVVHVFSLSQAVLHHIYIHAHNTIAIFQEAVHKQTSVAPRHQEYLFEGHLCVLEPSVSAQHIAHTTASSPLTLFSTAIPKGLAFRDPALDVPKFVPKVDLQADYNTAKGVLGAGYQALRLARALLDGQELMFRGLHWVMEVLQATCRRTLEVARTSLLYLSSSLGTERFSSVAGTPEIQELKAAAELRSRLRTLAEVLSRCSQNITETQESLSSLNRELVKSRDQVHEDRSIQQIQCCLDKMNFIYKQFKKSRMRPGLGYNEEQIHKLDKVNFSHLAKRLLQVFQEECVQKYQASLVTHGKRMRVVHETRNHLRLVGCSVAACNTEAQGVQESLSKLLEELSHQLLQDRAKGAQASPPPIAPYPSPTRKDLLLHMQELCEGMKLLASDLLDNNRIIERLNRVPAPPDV
Method in brief: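 Recombinant IKK-ε (4 nM) in HEPES buffer with 1.5 µM 5FAM-labelled peptide substrate, ATP at its K_M, and 10 mM MgCl2. The 10-point titration used half-log serial dilutions. Reactions ran at room temperature for a set time, were quenched with EDTA-containing HEPES, and were read by microfluidic mobility shift. Percent inhibition came from the ratio of phosphorylated to total peptide.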

[11] = biological target: MAP kinase-interacting serine/threonine-protein kinase 2 (Homo sapiens) (UniProt Q9HBH9); experiment: Inhibition of human MNK2 assessed as residual activity at 1 uM relative to control
Sequence of MAP kinase-interacting serine/threonine-protein kinase 2 (Homo sapiens) (Q9HBH9 whole entry, looked up): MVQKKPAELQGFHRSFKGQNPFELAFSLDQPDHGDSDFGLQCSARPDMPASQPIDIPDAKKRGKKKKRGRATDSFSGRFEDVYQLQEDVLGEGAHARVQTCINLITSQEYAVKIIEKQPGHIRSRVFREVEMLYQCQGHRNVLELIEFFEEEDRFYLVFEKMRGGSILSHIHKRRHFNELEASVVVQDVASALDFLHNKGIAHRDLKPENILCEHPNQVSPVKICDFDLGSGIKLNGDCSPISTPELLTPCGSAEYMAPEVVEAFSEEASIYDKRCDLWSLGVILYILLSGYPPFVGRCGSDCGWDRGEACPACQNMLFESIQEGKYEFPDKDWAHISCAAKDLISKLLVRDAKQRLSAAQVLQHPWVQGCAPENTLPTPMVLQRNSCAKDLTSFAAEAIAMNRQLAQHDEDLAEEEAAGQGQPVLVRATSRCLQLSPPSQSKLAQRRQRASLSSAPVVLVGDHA

Sequence of Myosin light chain kinase, smooth muscle (Homo sapiens) (Q15746 whole entry): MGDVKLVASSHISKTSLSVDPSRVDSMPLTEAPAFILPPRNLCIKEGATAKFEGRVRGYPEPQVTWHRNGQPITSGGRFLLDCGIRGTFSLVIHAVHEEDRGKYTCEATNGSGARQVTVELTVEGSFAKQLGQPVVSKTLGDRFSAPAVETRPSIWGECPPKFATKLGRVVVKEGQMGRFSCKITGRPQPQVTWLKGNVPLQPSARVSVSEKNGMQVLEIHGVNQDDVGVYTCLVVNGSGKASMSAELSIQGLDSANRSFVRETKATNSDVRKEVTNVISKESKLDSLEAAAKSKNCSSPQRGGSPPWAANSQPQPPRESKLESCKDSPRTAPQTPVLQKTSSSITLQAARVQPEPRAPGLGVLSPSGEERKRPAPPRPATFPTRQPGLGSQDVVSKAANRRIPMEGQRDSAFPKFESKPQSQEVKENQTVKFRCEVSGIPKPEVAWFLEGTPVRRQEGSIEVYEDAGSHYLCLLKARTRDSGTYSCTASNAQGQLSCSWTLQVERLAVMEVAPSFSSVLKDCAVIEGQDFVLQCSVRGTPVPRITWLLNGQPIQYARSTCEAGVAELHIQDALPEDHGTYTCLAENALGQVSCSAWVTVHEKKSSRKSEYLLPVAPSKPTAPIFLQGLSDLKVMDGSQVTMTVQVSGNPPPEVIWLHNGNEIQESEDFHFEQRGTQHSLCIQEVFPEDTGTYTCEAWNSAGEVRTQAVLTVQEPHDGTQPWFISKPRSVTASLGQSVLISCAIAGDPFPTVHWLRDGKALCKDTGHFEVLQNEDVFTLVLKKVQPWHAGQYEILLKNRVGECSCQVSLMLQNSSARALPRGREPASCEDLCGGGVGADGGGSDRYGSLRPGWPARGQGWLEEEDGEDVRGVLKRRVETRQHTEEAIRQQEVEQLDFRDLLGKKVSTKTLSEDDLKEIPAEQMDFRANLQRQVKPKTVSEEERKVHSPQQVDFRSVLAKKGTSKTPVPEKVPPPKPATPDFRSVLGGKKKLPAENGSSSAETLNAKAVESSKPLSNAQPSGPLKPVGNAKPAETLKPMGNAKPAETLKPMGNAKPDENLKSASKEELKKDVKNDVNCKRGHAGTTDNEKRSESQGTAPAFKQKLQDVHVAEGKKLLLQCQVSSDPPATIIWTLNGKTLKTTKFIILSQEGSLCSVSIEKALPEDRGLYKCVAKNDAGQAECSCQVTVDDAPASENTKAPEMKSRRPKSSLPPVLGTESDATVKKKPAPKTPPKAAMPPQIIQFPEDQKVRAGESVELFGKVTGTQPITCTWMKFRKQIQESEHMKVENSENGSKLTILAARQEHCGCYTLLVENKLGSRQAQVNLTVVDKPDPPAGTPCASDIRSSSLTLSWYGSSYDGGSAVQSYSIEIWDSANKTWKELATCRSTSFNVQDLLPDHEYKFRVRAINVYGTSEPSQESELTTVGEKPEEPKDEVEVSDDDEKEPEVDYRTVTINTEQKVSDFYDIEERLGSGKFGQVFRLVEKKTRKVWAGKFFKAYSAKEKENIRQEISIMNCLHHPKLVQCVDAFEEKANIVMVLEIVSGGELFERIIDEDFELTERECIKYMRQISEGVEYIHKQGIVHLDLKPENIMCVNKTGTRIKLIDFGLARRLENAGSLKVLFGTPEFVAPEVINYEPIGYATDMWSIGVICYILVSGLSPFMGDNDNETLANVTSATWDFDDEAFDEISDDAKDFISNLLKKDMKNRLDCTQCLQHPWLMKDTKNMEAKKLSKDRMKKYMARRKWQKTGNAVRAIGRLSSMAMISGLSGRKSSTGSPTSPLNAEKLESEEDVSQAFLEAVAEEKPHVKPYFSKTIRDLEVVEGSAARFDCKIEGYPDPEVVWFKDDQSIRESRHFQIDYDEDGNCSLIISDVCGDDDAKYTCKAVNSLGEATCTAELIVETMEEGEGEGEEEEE

Compound | Activity [1] [%] | Activity [2] [%] | Activity [3] [%] | Activity [4] [%] | IC50 (Aurora kinase B) [nM] | Activity [5] [%] | Activity [6] [%] | Activity [7] [%] | Activity [8] [%] | Activity [9] [%] | IC50 [10] [nM] | Activity [11] [%]
COc1ccc(-c2nc3cc(-c4csc(C(=O)NCC(C)(C)C)c4)cnc3[nH]2)cc1 | 95 | 46 | 89 | 81 | 1440 | 8 | 85 | 8 | 31 | 111 | 497 | 5
COc1ccc(-c2nc3cc(-c4csc(C(=O)NCCC(C)C)c4)cnc3[nH]2)cc1 | 106 | 42 | 68 | 97 | 18800 | 10 | 90 | 7 | 23 | 85 | 1750 | 1
COc1ccc(-c2nc3cc(-c4csc(C(=O)NCC(C)C)c4)cnc3[nH]2)cc1 | 100 | 28 | 68 | 92 | 5920 | -2 | 86 | 4 | 14 | 104 | 273 | 4
